Data from ChEMBL document CHEMBL1156951, “Oxazolomycins: natural product lead structures for novel antibacterials by click fragment conjugation” (2010).
Calls of active or inactive are those of the source. No cut-off for these calls is given here.

Assays:
Type in all cases: functional
Escherichia coli [1] = assay: Antibacterial activity against Escherichia coli X580 at 4 mg/ml by hole plate assay; details: for zone of inhibition at 4000 µg/mL: read-out: DIZ
How it was run: (§1)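 Hole-plate bioassay with samples at 4 mg/ml in 7:3 DMSO/H₂O, loaded into wells of bioassay plates and incubated overnight at 37 °C. The read-out was inhibition zone diameter in mm (±1 mm).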

Staphylococcus aureus = assay: Antibacterial activity against Staphylococcus aureus NCTC 6571 at 4 mg/ml by hole plate assay; how it was run: as §1
Escherichia coli [2] = assay: Antibacterial activity against Escherichia coli X580 assessed as zone of diameter per molar relative to cephalosporin
How it was run: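 Hole-plate agar diffusion: test solutions were loaded into wells of bioassay plates and incubated overnight at 37 °C. Inhibition zone diameters were measured, and relative potency was expressed as zone diameter per M of analyte against standards prepared with cephalosporin C.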

| Compound | zone of inhibition at 4000 µg/mL (Escherichia coli [1]) [mm] | diameter of the inhibition zone (DIZ) (Staphylococcus aureus) | diameter of the inhibition zone (DIZ) (Escherichia coli [1]) | Activity (Escherichia coli [2]) [%] | zone of inhibition at 4000 µg/mL (Staphylococcus aureus; read-out: DIZ) [mm] |
| --- | --- | --- | --- | --- | --- |
| COC(=O)[C@]1(CO)NC(=O)C(C)(C)[C@@]1(O)C#CCCCCn1cc(CNC(=O)C(C)(C)C(O)c2ccccc2)nn1 (stereo partly drawn) | 15 | inactive |  |  |  |
| COC(=O)[C@]1(CO)NC(=O)C(C)(C)[C@@]1(O)C#CCCCCn1cc(CNC(=O)C(C)(C)C(O)CCCCc2ccccc2)nn1 (stereo partly drawn) | 14 | inactive |  |  |  |
| CC1(C)C(=O)N[C@@](CO)(C(=O)O)[C@]1(O)C#Cc1ccccc1 |  | inactive | inactive |  |  |
| COC(=O)[C@]12CO[C@H](C(C)(C)C)N1C(=O)C(C)(C)[C@@]2(O)C#CCCCCn1cc(CNC(=O)C(C)(C)C(O)CCCCc2ccccc2)nn1 (stereo partly drawn) | 13 | inactive |  |  |  |
| COC(=O)[C@]1(CO)NC(=O)C(C)(C)[C@@]1(O)C#Cc1ccccc1 |  | inactive | inactive |  |  |
| CCCCCCCC(O)C(C)(C)C(=O)NCc1cn(CCCCC#C[C@]2(O)C(C)(C)C(=O)N[C@@]2(CO)C(=O)OC)nn1 (stereo partly drawn) |  | inactive | inactive |  |  |
| CCCCCCCCC#C[C@]1(O)C(C)(C)C(=O)N[C@@]1(CO)C(=O)OC |  | inactive | inactive |  |  |
| CCCCCCCC(O)C(C)(C)C(=O)NCc1cn(CCCCC#C[C@]2(O)C(C)(C)C(=O)N3[C@@H](C(C)(C)C)OC[C@@]32C(=O)OC)nn1 (stereo partly drawn) | 14 | inactive |  |  |  |
| COC(=O)[C@]1(CO)NC(=O)C(C)(C)[C@@]1(O)CCCCCc1cc(CNC(=O)C(C)(C)C(O)CCCCc2ccccc2)on1 (stereo partly drawn) | 14 | inactive |  | 0.1 |  |
| COC(=O)[C@]1(CO)NC(=O)C(C)(C)[C@@]1(O)CCCCCc1cc(CNC(=O)C(C)(C)C(O)c2ccccc2)on1 (stereo partly drawn) | 13 | inactive |  |  |  |
| CCCCCCCC(O)C(C)(C)C(=O)NCc1cc(CCCCC[C@]2(O)C(C)(C)C(=O)N[C@@]2(CO)C(=O)OC)no1 (stereo partly drawn) | 17 | inactive |  | 0.2 |  |
| COC(=O)[C@]12CO[C@H](C(C)(C)C)N1C(=O)C(C)(C)[C@@]2(O)CCCCCCO |  | inactive | inactive |  |  |
| COC(=O)[C@]12CO[C@H](C(C)(C)C)N1C(=O)C(C)(C)[C@@]2(O)C#CCCCCO |  | inactive | inactive |  |  |
| COC(=O)[C@]12CO[C@H](C(C)(C)C)N1C(=O)C(C)(C)[C@@]2(O)C#CCNC(=O)C(C)(C)C(O)c1ccccc1 (stereo partly drawn) | 17 | inactive |  | 0.1 |  |
| CCCCCCCC(O)C(C)(C)C(=O)NCc1cc(CCCCC[C@]2(O)C(C)(C)C(=O)N3[C@@H](C(C)(C)C)OC[C@@]32C(=O)OC)no1 (stereo partly drawn) |  | inactive | inactive |  |  |
| COC(=O)[C@]12CO[C@H](C(C)(C)C)N1C(=O)C(C)(C)[C@@]2(O)C#CCCCCn1cc(CNC(=O)C(C)(C)C(O)c2ccccc2)nn1 (stereo partly drawn) | 14 | inactive |  |  |  |
| COC(=O)[C@]1(CO)NC(=O)C(C)(C)[C@@]1(O)C#CCNC(=O)C(C)(C)C(O)c1ccccc1 (stereo partly drawn) |  | inactive | inactive |  |  |
| COC(=O)[C@]12CO[C@H](C(C)(C)C)N1C(=O)C(C)(C)[C@@]2(O)CCCCCc1cc(CNC(=O)C(C)(C)C(O)c2ccccc2)on1 (stereo partly drawn) |  | inactive | inactive |  |  |
| COC(=O)[C@]12CO[C@H](C(C)(C)C)N1C(=O)C(C)(C)[C@@]2(O)CCCCCc1cc(CNC(=O)C(C)(C)C(O)CCCCc2ccccc2)on1 (stereo partly drawn) | 15 | inactive |  |  |  |
| COC(=O)[C@]12CO[C@H](C(C)(C)C)N1C(=O)C(C)(C)[C@@]2(O)C#Cc1ccccc1 |  |  | inactive |  | 13 |
| CCCCCCCCC#C[C@]1(O)C(C)(C)C(=O)N2[C@@H](C(C)(C)C)OC[C@@]21C(=O)OC |  | inactive | inactive |  |  |
| COC(=O)[C@]12CO[C@H](C(C)(C)C)N1C(=O)C(C)(C)[C@@]2(O)C#CCCCCBr | 14 | inactive |  | 0.05 |  |
